Experimental data taken from ChEMBL document CHEMBL2046427, “Nonhematotoxic naphthalene diimide modified by polyamine: synthesis and biological evaluation” (J Med Chem, 2012).
The source made the active and inactive calls. The calls are words filed in the database; no cut-off is given here.

Key:
H22 [1] = assay: Antitumor activity against mouse H22 cells xenografted in Kunming mouse assessed as median survival time at 0.2 […], iv administered 24 hrs post-tumor injection for 7 days relative to vehicle treated control; assay type: functional
Outline: (§1)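 Kunming mice bearing H22 cells; iv (caudal vein) dosing or physiologic saline control started 24 h after inoculation and given for 7 consecutive days. Median survival time recorded per group; activity judged as increase in lifespan versus saline control.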

HepG2 [2] = assay: Cytotoxicity against human HepG2 cells assessed as cell nuclear shrinkage after 48 hrs by Hoechst 33342-based fluorescence-based high-content screening assay; assay type: functional
Outline: (§2)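 HepG2 seeded 5 × 10³/well; after 12 h treated at 1, 5, 10, 15 and 30 μM for 48 h. Multiparameter cytotoxicity kit staining imaged by high-content screening: Hoechst 33342 for nuclear morphology, permeability dye (green nuclei) for membrane integrity, mitochondrial potential dye, and a weak-base dye for lysosomal mass/pH.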

HepG2 [3] = assay: Cytotoxicity against human HepG2 cells after 48 hrs by MTT assay; assay type: functional, cell-based; conditions: HepG2, 48 h
Outline: (§3)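 MTT conversion assay at 37 °C, 5% CO₂. […] Inhibition relative to untreated cells as 100%; IC50 by linear regression, mean of three independent experiments.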

Mus musculus [4] = assay: Toxicity in mouse H22 cells bearing Kunming mouse assessed as decrease in red blood cells number at 0.2 mg/kg, iv administered for 7 days measured on day 8 relative to vehicle treated control; assay type: organism-based; design: dose 0.2 mg/kg, route intravenous; conditions: in vivo, 168 h
Outline: (§4)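 Tumour-bearing Kunming mice (10/group) dosed iv daily for 7 days, then killed on day 8. Blood and bone marrow counted on a Coulter counter for platelets, RBC, WBC and marrow cells. Spleen and thymus weighed; organ index (%) = (organ weight/body weight) × 100. Mean ± SD; Student's t test or ANOVA with q test versus saline.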

HepG2 [5] = assay: Induction of apoptosis in human HepG2 cells assessed as caspase 3 activation at 10 uM after 48 hrs by indirect immunofluorescence method; assay type: functional, cell-based
Outline: (§5)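 HepG2 in 24-well plates treated at 10 μM for 48 h, harvested and stained with annexin V–FITC/propidium iodide kit or cleaved caspase 3 indirect immunofluorescence. Imaging by high-content screening with target-activation analysis; comparison against control.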

HepG2 [6] = assay: Cytotoxicity against human HepG2 cells assessed as decrease in mitochondrial membrane potential after 48 hrs by fluorescence-based high-content screening assay; assay type: functional, cell-based; outline: as §2
HepG2 [7] = assay: Cytotoxicity in human HepG2 cells assessed as mitochondrial membrane damage at 10 uM after 48 hrs by fluorescence-based high-content screening assay; assay type: functional, cell-based
HepG2 [8] = assay: Cytotoxicity in human HepG2 cells assessed as decrease in mitochondrial membrane potential at 10 uM after 48 hrs by fluorescence-based high-content screening assay; assay type: functional, cell-based
Mus musculus [9] = assay: Toxicity in mouse H22 cells bearing Kunming mouse assessed pathological changes in kidney at 0.2 mg/kg, iv administered for 7 days measured on day 8 by hematoxylin and eosin staining relative to vehicle treated control; assay type: organism-based; design: dose 0.2 mg/kg, route intravenous; conditions: in vivo, 168 h
Mus musculus [10] = assay: Toxicity in mouse H22 cells bearing Kunming mouse assessed pathological changes in spleen at 0.2 mg/kg, iv administered for 7 days measured on day 8 by hematoxylin and eosin staining relative to vehicle treated control; assay type: organism-based; design: dose 0.2 mg/kg, route intravenous; conditions: in vivo, 168 h
HCT-116 = assay: Cytotoxicity against human HCT116 cells after 48 hrs by MTT assay; assay type: functional, cell-based; conditions: HCT-116, 48 h; outline: as §3
HepG2 [11] = assay: Induction of apoptosis in human HepG2 cells assessed as phosphatidylserine externalisation at 10 uM after 48 hrs by annexinV/FITC-based high-content screening assay; assay type: functional, cell-based; outline: as §5
H22 [12] = assay: Antimetastatic activity against mouse H22 cells xenografted in Kunming mouse assessed as decrease in lung metastasis focuses at 0.2 mg/kg, iv administered on day 11 post-tumor injection for 7 days measured on day 18 relative to vehicle treated control; assay type: functional, organism-based; design: dose 0.2 mg/kg
Mus musculus [13] = assay: Toxicity in mouse H22 cells bearing Kunming mouse assessed pathological changes in lung at 0.2 mg/kg, iv administered for 7 days measured on day 8 by hematoxylin and eosin staining relative to vehicle treated control; assay type: organism-based; design: dose 0.2 mg/kg, route intravenous; conditions: in vivo, 168 h
Mus musculus [14] = assay: Toxicity in mouse H22 cells bearing Kunming mouse assessed as change in thymus index number at 0.2 mg/kg, iv administered for 7 days measured on day 8 relative to vehicle treated control; assay type: organism-based; design: dose 0.2 mg/kg, route intravenous; conditions: in vivo, 168 h; outline: as §4
Mus musculus [15] = assay: Toxicity in mouse H22 cells bearing Kunming mouse assessed as change in spleen index number at 0.2 mg/kg, iv administered for 7 days measured on day 8 relative to vehicle treated control; assay type: organism-based; design: dose 0.2 mg/kg, route intravenous; conditions: in vivo, 168 h; outline: as §4
H22 [16] = assay: Antitumor activity against mouse H22 cells xenografted in Kunming mouse assessed as decrease in cell survival at 0.2 mg/kg, iv administered on day 8 post-tumor injection for 7 days measured on day 16 by hematoxylin and eosin staining relative to vehicle treated control; assay type: functional, organism-based; design: dose 0.2 mg/kg
Mus musculus [17] = assay: Toxicity in mouse H22 cells bearing Kunming mouse assessed pathological changes in heart at 0.2 mg/kg, iv administered for 7 days measured on day 8 by hematoxylin and eosin staining relative to vehicle treated control; assay type: organism-based; design: dose 0.2 mg/kg, route intravenous; conditions: in vivo, 168 h
H22 [18] = assay: Antimetastatic activity against mouse H22 cells xenografted in Kunming mouse assessed as tumor weight at 0.2 mg/kg, iv administered on day 11 post-tumor injection for 7 days measured on day 18 (reference value: 0.34 +/- 0.15 g); assay type: functional
Mus musculus [19] = assay: Toxicity in mouse H22 cells bearing Kunming mouse assessed pathological changes in liver at 0.2 mg/kg, iv administered for 7 days measured on day 8 by hematoxylin and eosin staining relative to vehicle treated control; assay type: organism-based; design: dose 0.2 mg/kg, route intravenous; conditions: in vivo, 168 h
HepG2 [20] = assay: Cytotoxicity in human HepG2 cells assessed as gain in lysosomal mass/pH at 10 uM after 48 hrs by fluorescence-based high-content screening assay; assay type: functional, cell-based
H22 [21] = assay: Antitumor activity against mouse H22 cells xenografted in Kunming mouse assessed as tumor growth inhibition at 0.2 mg/kg, iv administered on day 8 post-tumor injection for 7 days measured on day 16 relative to vehicle treated control; assay type: functional; conditions: read-out: GI
Outline: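 Male Kunming mice, 5 weeks, 18−22 g, injected sc with 2 × 10⁶ H22 cells. From day 8, randomized groups got caudal vein injection (0.2 or 5 mg/kg, or physiologic saline) for 7 consecutive days. On day 16 tumours excised and weighed; inhibitory rate (%) = [(A − B)/A] × 100 using mean tumour weights of control (A) and treated (B). Tumours formalin-fixed, H&E-stained.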

Mus musculus [22] = assay: Toxicity in mouse H22 cells bearing Kunming mouse assessed as decrease in platelet number at 0.2 mg/kg, iv administered for 7 days measured on day 8 relative to vehicle treated control; assay type: organism-based; design: dose 0.2 mg/kg, route intravenous; conditions: in vivo, 168 h; outline: as §4
Mus musculus [23] = assay: Toxicity in mouse H22 cells bearing Kunming mouse assessed as weight loss at 0.2 mg/kg, iv administered for 7 days measured on day 8 relative to vehicle treated control; assay type: organism-based; design: dose 0.2 mg/kg, route intravenous; conditions: in vivo, 168 h
Outline: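 Body weight tracked during 7 consecutive days of daily iv dosing in tumour-bearing Kunming mice, with saline controls; animals killed on day 8.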

HepG2 [24] = assay: Cytotoxicity in human HepG2 cells assessed as loss of cell membrane integrity at 10 uM after 48 hrs by fluorescence-based high-content screening assay; assay type: functional
MDA-MB-231 = assay: Cytotoxicity against human MDA-MB-231 cells after 48 hrs by MTT assay; assay type: functional, cell-based; conditions: MDA-MB-231, 48 h; outline: as §3
H22 [25] = assay: Antimetastatic activity against mouse H22 cells xenografted in Kunming mouse assessed as decrease in lung tumor burden at 0.2 mg/kg, iv administered on day 11 post-tumor injection for 7 days measured on day 18 relative to vehicle treated control; assay type: functional, organism-based; design: dose 0.2 mg/kg
HepG2 [26] = assay: Induction of apoptosis in human HepG2 cells assessed as reactive oxygen species generation at 10 uM after 48 hrs by […]-based staining; assay type: functional, cell-based
Outline: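 HepG2 given 10 μM for 48 h; intracellular ROS by DCFH-DA staining imaged by high-content screening, compared with untreated control.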

H22 [27] = assay: Antitumor activity against mouse H22 cells xenografted in Kunming mouse assessed as median survival time at 0.2 […], iv administered 24 hrs post-tumor injection for 7 days (reference value: 12.7 +/- 2.5 days); assay type: functional; outline: as §1
Mus musculus [28] = assay: Toxicity in mouse H22 cells bearing Kunming mouse assessed pathological changes in brain at 0.2 mg/kg, iv administered for 7 days measured on day 8 by hematoxylin and eosin staining relative to vehicle treated control; assay type: organism-based; design: dose 0.2 mg/kg, route intravenous; conditions: in vivo, 168 h
HepG2 [29] = assay: Cytotoxicity against human HepG2 cells assessed as acruement in lysosomal mass/pH after 48 hrs by fluorescence-based high-content screening assay; assay type: functional, cell-based; outline: as §2
Mus musculus [30] = assay: Toxicity in mouse H22 cells bearing Kunming mouse assessed as decrease in white blood cells number at 0.2 mg/kg, iv administered for 7 days measured on day 8 relative to vehicle treated control; assay type: organism-based; design: dose 0.2 mg/kg, route intravenous; conditions: in vivo, 168 h; outline: as §4
HepG2 [31] = assay: Cytotoxicity against human HepG2 cells assessed as mitochondrial permeability augmentation after 48 hrs by fluorescence-based high-content screening assay; assay type: functional, cell-based; outline: as §2
Mus musculus [32] = assay: Hematotoxicity in mouse H22 cells bearing Kunming mouse assessed as decrease in bone marrow cell numbers at 0.2 mg/kg, iv administered for 7 days measured on day 8 relative to vehicle treated control; assay type: organism-based; design: dose 0.2 mg/kg, route intravenous; conditions: in vivo, 168 h; outline: as §4

## Cl.NCCCNCCCCNCCCN1C(=O)c2ccc3c4c(ccc(c24)C1=O)C(=O)N(CCCNCCCCNCCCN)C3=O
H22 [1]
  Ratio: 2.3
HepG2 [2]
  Activity: Dose-dependent effect
HepG2 [3]
  IC50: 1220 nM
Mus musculus [4]
  Activity: Non-toxic
HepG2 [5]
  Activity: Active
HepG2 [6]
  Activity: Dose-dependent effect
HepG2 [7]
  Activity: Active
HepG2 [8]
  Activity: Active
Mus musculus [9]
  Activity: Non-toxic
Mus musculus [10]
  Activity: Non-toxic
HCT-116
  IC50: 130 nM
HepG2 [11]
  Activity: Active
H22 [12]
  Activity: Active
Mus musculus [13]
  Activity: Non-toxic
Mus musculus [14]
  Activity: Non-toxic
Mus musculus [15]
  Activity: Non-toxic
H22 [16]
  Activity: Active
Mus musculus [17]
  Activity: Non-toxic
H22 [18]
  Activity: 0.17 g
Mus musculus [19]
  Activity: Non-toxic
HepG2 [20]
  Activity: Active
H22 [21]
  inhibition in vivo at 0.2 mg/kg: 51.8%
Mus musculus [22]
  Activity: Non-toxic
Mus musculus [23]
  Activity: Non-toxic
HepG2 [24]
  Activity: Active
MDA-MB-231
  IC50: 450 nM
H22 [25]
  Activity: Active
HepG2 [26]
  Activity: Active
H22 [27]
  MST: 29.8 days
Mus musculus [28]
  Activity: Non-toxic
HepG2 [29]
  Activity: Dose-dependent effect
Mus musculus [30]
  Activity: Non-toxic
HepG2 [31]
  Activity: Dose-dependent effect
Mus musculus [32]
  Activity: Non-toxic
